# Assay results published in the array DNA melting data of Ke et al. (doi:10.1101/2024.01.08.574731).
# How the values were obtained:
# [1] = melting temperature; fluorescence melt of hairpins on a sequencing array, two-state fit, raised by 9.35 °C to match UV melts; conditions: sodium 0.088 M
# Summary of the method: (§1)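 Folding enthalpy and melting temperature were estimated with bootstrapped two-state fits and combined across four replicates by inverse-variance weighting, with fitted temperatures raised by 9.35 °C to match UV melts. The data were Cy3 fluorescence of library hairpins, with annealed Cy3 and quencher oligos, on a sequenced MiSeq flow cell in 50 mM Na-HEPES pH 8.0, 25 mM NaCl, imaged in 2.5 °C steps up to 60 °C and normalised to pre-quench Cy3 and control constructs.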
# [2] = folding enthalpy; higher = less favourable; fluorescence melt of hairpins on a sequencing array, two-state fit; conditions: sodium 0.088 M
# Summary of the method: as §1
Sequence,Tm [1],folding enthalpy [2]
GATCAAACAATTGATC ((((((....)))))),37.1 °C,-22.6 kcal/mol
GTGTATGGAAACATACAC (((((((....))))))),57.2 °C,-42 kcal/mol
GGAGCTCCGAAAGGATCC (((..(((....)))))),30.5 °C,-10.9 kcal/mol
CGTGCGGAAACGCGAACG ((((((....)))..))),47.6 °C,-23.3 kcal/mol
GGCAAAGCGAAAGCTGCC (((..(((....)))))),58.5 °C,-31.3 kcal/mol
GTCGCACGAAAGTGAGAC (((.(((....))).))),59.5 °C,-30.6 kcal/mol
GCGAGTAATCGC ((((....)))),58.6 °C,-20.9 kcal/mol
GAAGACGCGAAAGCGTTC (((..(((....)))))),32.1 °C,-7.5 kcal/mol
GCCGATGGAAACGTTGGC (((.(.(....).).))),43 °C,-25.5 kcal/mol
GTGGTACGAAAGTAACAC (((.(((....))).))),58.2 °C,-40.3 kcal/mol
GATCATGACAATGATC ((((((....)))))),56.6 °C,-40.6 kcal/mol
GAATAGGGAAACCTATCC (.(((((....))))).),26.4 °C,-15.5 kcal/mol
GGCCACGAAAGTGCGCC ((((((....))).))),63.6 °C,-32.8 kcal/mol
GCTAGGGGAAACCCTGGC ((.((((....)))).)),53.4 °C,-36.9 kcal/mol
GCTAACGGAAACGCTAGC ((((.((....)).)))),44.8 °C,-33.9 kcal/mol
GGGATCGGAAACGATCTC (.(((((....))))).),54.2 °C,-31.9 kcal/mol
GCACGCGGAAACGCGTAC (.(((((....))))).),48.1 °C,-10.1 kcal/mol
GGCCCACCGAAAGGTGCC (((..(((....)))))),34.2 °C,-9.96 kcal/mol
CGGACGGAAACGTTGCCG ((((((....)))..))),37.8 °C,-15.7 kcal/mol
GGGTTAGGAAACTAATCC ((.((((....)))).)),42.7 °C,-35.1 kcal/mol
GCAATGCGAAAGCCGTGC (((..((....))..))),35.4 °C,-20.4 kcal/mol
GCCTGGCGAAAGCTAAGC ((.(.((....)).).)),36.2 °C,-10.2 kcal/mol
CAACGGAAACGTTG (((((....))))),52.6 °C,-25.9 kcal/mol

Sequence,Tm [1],folding enthalpy [2]
CGTACCGGAAACGGGACG (((.(((....))).))),64.8 °C,-36.4 kcal/mol
GAGTGGGAAACCACTC ((((((....)))))),60.7 °C,-33.6 kcal/mol
GATCTGGCGCAGATC ((((((...)))))),47.5 °C,-27.4 kcal/mol
GAAGAACGAAAGTTTTTC (((.(((....))).))),36 °C,-28.8 kcal/mol
GTCCGACGAAAGTCCGAC (((.(((....))).))),44 °C,-27.5 kcal/mol
GGCGGCGAAAGCCAAGCC ((((((....)))..))),63.9 °C,-25.5 kcal/mol
GATTCGCGAAAGCGCATC (((.(((....))).))),42.7 °C,-21.5 kcal/mol
GGCCTCGAAAGAGCGCC ((((((....))).))),56.7 °C,-21.8 kcal/mol
GTATGTGGAAACACACAC ((.((((....)))).)),35.2 °C,-17.1 kcal/mol
GTTTCGGGAAACTGAGAC ((.((.(....).)).)),35.7 °C,-13.2 kcal/mol
GGTAGCGAAAGCTGTACC ((((((....)))..))),40.7 °C,-19.9 kcal/mol
GTTTCCGAAAGGACGAAC ((((((....)))..))),21.9 °C,-9.15 kcal/mol
GCTTGGCGAAAGCAACGC ((.(.((....)).).)),33.5 °C,-10.5 kcal/mol
GGGCGAGGAAACTCGTCC ((.((((....)))).)),58.2 °C,-41.5 kcal/mol
GATAATGAAAATTATC ((((((....)))))),37.9 °C,-20.5 kcal/mol
GGTTACGCGAAAGCGACC (((..(((....)))))),37.2 °C,-12.4 kcal/mol
GTTCACACGAAAGTGAAC (((..(((....)))))),49.2 °C,-23.8 kcal/mol
GTCCTCGAAAGAGTAGAC ((((((....)))..))),35.9 °C,-19.8 kcal/mol
GATCGGACCTCCGATC ((((((....)))))),56.6 °C,-40.7 kcal/mol
GAGGTGGGAAACTGCCTC ((((..(....)..)))),42.7 °C,-31.5 kcal/mol
GATTTCCGAAAGGAGATC (((.(((....))).))),46.8 °C,-34.3 kcal/mol
GGAACTGGAAACAGTTCC (((((((....))))))),65.7 °C,-42.7 kcal/mol
GACTTACGAAAGTACGTC (((.(((....))).))),44.3 °C,-33.2 kcal/mol
